Measured values: ChEMBL document CHEMBL1833937, “Structure-based design of pseudopeptidic inhibitors for SIRT1 and SIRT2” (J Med Chem, 2011)
pIC50: −log10 of the molar value. Calls of active or inactive are those of the source. The calls are words filed in the database; no cut-off is given here. Where a SMILES comes first, the peptide text is derived from it. [ ]: non-standard residue; d: D form. Lys(Thioacetyl) = CC(=S)NCCCC[C@H](N)C(=O)O

What was measured:
[1] = molecular target: T1, NAD-dependent protein deacetylase sirtuin-1 (Homo sapiens, UniProt Q96EB6); experiment: Inhibition of recombinant GST-tagged SIRT1 after 1 hr by Fluor de Lys-based fluorescence assay
T1 sequence (Q96EB6 whole entry): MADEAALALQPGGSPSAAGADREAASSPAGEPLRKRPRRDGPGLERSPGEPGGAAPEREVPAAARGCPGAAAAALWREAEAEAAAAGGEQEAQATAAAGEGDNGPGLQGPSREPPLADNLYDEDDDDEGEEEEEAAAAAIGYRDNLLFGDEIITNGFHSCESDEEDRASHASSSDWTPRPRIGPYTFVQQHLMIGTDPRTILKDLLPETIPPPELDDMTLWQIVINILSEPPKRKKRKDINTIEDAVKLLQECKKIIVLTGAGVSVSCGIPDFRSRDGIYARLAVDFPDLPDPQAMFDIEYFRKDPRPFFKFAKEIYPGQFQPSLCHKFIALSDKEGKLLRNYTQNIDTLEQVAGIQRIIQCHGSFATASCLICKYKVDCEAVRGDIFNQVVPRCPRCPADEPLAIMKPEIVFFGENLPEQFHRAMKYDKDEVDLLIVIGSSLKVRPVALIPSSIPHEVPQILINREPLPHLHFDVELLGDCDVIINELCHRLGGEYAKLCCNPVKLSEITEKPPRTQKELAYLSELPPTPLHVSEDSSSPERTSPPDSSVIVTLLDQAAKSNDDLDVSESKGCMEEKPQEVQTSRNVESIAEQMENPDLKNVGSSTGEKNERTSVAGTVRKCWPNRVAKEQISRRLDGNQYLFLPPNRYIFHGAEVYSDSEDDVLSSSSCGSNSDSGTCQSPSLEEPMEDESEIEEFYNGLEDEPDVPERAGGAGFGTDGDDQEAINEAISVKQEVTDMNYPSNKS
Outline: (§1)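 Fluor de Lys deacetylation: GST-SIRT1 with KI177 substrate at 40 μM or GST-SIRT2 with KI179 substrate at 138 μM (70% of Km; Km 58 and 198 μM), 500 μM NAD+, assay buffer with 1 mg/mL BSA, DMSO 2.5 μL per 50 μL. Substrate, NAD+ and compound preincubated 5 min rt; enzyme starts reaction, 1 h 37 °C. Developer plus 2 mM nicotinamide, 45 min 37 °C; ex 355/em 460 nm. IC50 from 9-point dose-response (0.0001–2000 μM), at least three repeats.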

[2] = molecular target: T2, NAD-dependent protein deacetylase sirtuin-2 (Homo sapiens, UniProt Q8IXJ6); experiment: Inhibition of recombinant GST-tagged SIRT2 after 1 hr by Fluor de Lys-based fluorescence assay; outline: as §1
T2 sequence (Q8IXJ6 whole entry): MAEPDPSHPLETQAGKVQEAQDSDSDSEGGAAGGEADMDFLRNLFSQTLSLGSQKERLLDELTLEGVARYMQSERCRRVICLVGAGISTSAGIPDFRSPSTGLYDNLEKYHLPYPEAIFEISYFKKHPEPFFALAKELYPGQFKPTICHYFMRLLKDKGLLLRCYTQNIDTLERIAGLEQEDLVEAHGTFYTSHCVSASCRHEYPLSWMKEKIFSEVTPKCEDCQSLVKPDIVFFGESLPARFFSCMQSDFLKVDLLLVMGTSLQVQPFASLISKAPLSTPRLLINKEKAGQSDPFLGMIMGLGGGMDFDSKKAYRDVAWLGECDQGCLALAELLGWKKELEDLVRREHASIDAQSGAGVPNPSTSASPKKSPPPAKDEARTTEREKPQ

[3] = molecular target: Histone deacetylase (Homo sapiens) (UniProt Q13547+O15379+Q9UBN7+Q92769+Q9UQL6+Q8WUI4+Q9BY41+Q96DB2+P56524+Q9UKV0+Q969S8); experiment: Inhibition of HDAC in human HeLa nuclear extract at 200 uM after 1 hr by Fluor de Lys-based fluorescence assay; type: protein assay
Outline: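 HeLa nuclear extract as HDAC source, 50 μM acetylated Fluor de Lys HDAC substrate, compounds 200 μM in HDAC assay buffer; substrate addition starts reaction, 1 h at 37 °C. Developer plus […], 15 min at 25 °C; fluorescence ex 355/em 460 nm. Run twice; means and standard deviations.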

[4] = molecular target: T3, NAD-dependent protein deacetylase sirtuin-1 (Homo sapiens) (UniProt Q96EB6); experiment: Inhibition of human SIRT1 in human astrocytes assessed as increase in p53 acetylation level at 10 uM after 5 hrs by Western blot analysis in presence of etoposide-induced DNA damage; type: cell-based
T3 sequence (whole entry): T1 sequence (Q96EB6 whole entry)
Outline: (§2)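 Cells seeded at 10^5 per well and treated 24 h later with compound plus etoposide together for 5 h. Lysates (M-PER) cleared 16000g 20 min, equal protein on 4–12% SDS-PAGE, blotted to nitrocellulose, probed with rabbit monoclonal anti-acetyl-p53 (K382), actin as loading control, HRP secondary and chemiluminescence.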

[5] = molecular target: T3, NAD-dependent protein deacetylase sirtuin-1 (Homo sapiens); experiment: Inhibition of human SIRT1 in ARPE19 cells assessed as increase in p53 acetylation level at 10 uM after 5 hrs by Western blot analysis in presence of etoposide-induced DNA damage; type: cell-based; outline: as §2
[6] = molecular target: T3, NAD-dependent protein deacetylase sirtuin-1 (Homo sapiens); experiment: Inhibition of human SIRT1 in SH-SY5Y cells assessed as increase in p53 acetylation level at 10 uM after 5 hrs by Western blot analysis in presence of etoposide-induced DNA damage; type: cell-based; outline: as §2
[7] = Cytotoxicity against human astrocytes at 10 uM by LDH assay; type: cell-based; settings: astrocyte
Outline: (§3)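 After plating at 10^5 cells/well and 24 h attachment, cells exposed 5 h to compound together with etoposide; cytotoxicity read as lactate dehydrogenase released into culture medium by a commercial LDH kit.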

[8] = Cytotoxicity against human ARPE19 cells at 10 uM by LDH assay; type: cell-based; settings: arpe-19, 10 µM; outline: as §3
SH-SY5Y [9] = experiment: Cytotoxicity against human SH-SY5Y cells at 10 uM by LDH assay; type: functional, cell-based; outline: as §3
[10] = molecular target: T3, NAD-dependent protein deacetylase sirtuin-1 (Homo sapiens); experiment: Inhibition of human SIRT1 in SH-SY5Y cells assessed as increase in p53 acetylation level at 100 uM after 5 hrs by Western blot analysis in presence of etoposide-induced DNA damage; type: cell-based; outline: as §2
SH-SY5Y [11] = experiment: Cytotoxicity against human SH-SY5Y cells at 100 uM by LDH assay; type: functional, cell-based; outline: as §3
[12] = molecular target: T3, NAD-dependent protein deacetylase sirtuin-1 (Homo sapiens); experiment: Inhibition of recombinant GST-tagged SIRT1 at 200 uM after 1 hr by Fluor de Lys-based fluorescence assay
Outline: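 Single-point Fluor de Lys test at 200 μM: GST-SIRT1 (40 μM KI177 substrate) or GST-SIRT2 (138 μM KI179 substrate), 500 μM NAD+, BSA-supplemented buffer, 5 min rt preincubation, enzyme-started 1 h at 37 °C. Developer with 2 mM nicotinamide 45 min 37 °C; fluorescence ex 355/em 460 nm. Percent inhibition ± standard deviation.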

Compound | pIC50 [1] | pIC50 [2] | inhibition [3] | other results
CC(=S)NCCCC[C@H](NC(=O)OCc1ccccc1)C(=O)Nc1ccccc1 | 5.00 | 4.82 | 2.5% | –
CC(=S)NCCCC[C@H](NC(=O)CCc1ccccc1F)C(=O)N[C@@H](C)C(=O)O | 5.89 | 4.57 | 16.3% | –
CC(=S)NCCCC[C@H](NC(=O)OCc1ccccc1)C(=O)Nc1ccccc1O | 5.29 | 5.13 | 1.9% | –
CC(=S)NCCCC[C@H](NC(=O)OCc1ccccc1)C(=O)NCC(=O)c1ccccc1 | 5.80 | 5.37 | 5.1% | Activity [4]: Active; Activity [5]: Active; Activity [6]: Active; Activity [7]: Non-toxic; Activity [8]: Non-toxic; Activity (SH-SY5Y [9]): inactive
CC(=S)NCCCC[C@H](NC(=O)[C@H](N)Cc1ccccc1)C(=O)N[C@@H](C)C(=O)O | 4.74 | – | 7.6% | –
CC(=S)NCCCC[C@H](N)C(=O)N[C@@H](C)C(=O)O | – | – | – | inhibition [12]: 46.9%
CC(=S)NCCCC[C@H](NC(=O)CCc1ccccc1O)C(=O)N[C@@H](C)C(=O)O | 6.00 | 4.28 | 5.6% | –
CC(=S)NCCCC[C@H](NC(=O)OCc1ccccc1)C(=O)Nc1ccccc1F | 5.13 | 4.80 | 1.4% | –
CC(=S)NCCCC[C@H](NC(=O)OCc1ccccc1)C(=O)NC1CCCCC1 | 4.64 | – | 75.4% | –
COC(=O)[C@H](C)NC(=O)[C@H](CCCCNC(C)=S)NC(C)=O | 4.29 | 3.06 | – | –
CC(=S)NCCCC[C@H](NC(=O)OCc1ccccc1)C(=O)N[C@@H](C)C(=O)O | 5.89 | 4.77 | 3.9% | Activity [6]: Active; Activity (SH-SY5Y [9]): inactive
COC(=O)[C@H](C)NC(=O)[C@H](CCCCNC(C)=S)NC(=O)[C@H](C)NC(C)=O | 6.00 | 4.89 | – | –

Further lines, with some results ahead:

pIC50 [1] | pIC50 [2] | inhibition [3] | Compound | other results
6.01 | 4.89 | 23.7% | CC(=S)NCCCC[C@H](NC(=O)[C@@H]1CCCN(C(=O)OC(C)(C)C)C1)C(=O)N[C@@H](C)C(=O)O | Activity [6]: Active; Activity [10]: Active; Activity (SH-SY5Y [9]): inactive; Activity (SH-SY5Y [11]): inactive
6.18 | 4.44 | – | CC(=S)NCCCC[C@H](NC(=O)[C@H](C)N)C(=O)N[C@@H](C)C(=O)O | –
6.40 | 5.54 | – | CNC(=O)[C@H](C)NC(=O)[C@H](CCCCNC(C)=S)NC(=O)[C@H](C)NC(C)=O | –
6.00 | 4.25 | 8.5% | CC(=S)NCCCC[C@H](NC(=O)CCc1ccccc1)C(=O)N[C@@H](C)C(=O)O | –
6.11 | 5.19 | 10.1% | CC(=S)NCCCC[C@H](NC(=O)[C@H](C)NC(=O)OC(C)(C)C)C(=O)N[C@@H](C)C(=O)O | –
6.51 | 5.20 | – | CSCC[C@H](NC(=O)[C@H](CC(C)C)NC(=O)[C@H](CCCCNC(C)=S)NC(=O)[C@H](CCCCN)NC(=O)[C@@H](N)Cc1cnc[nH]1)C(=O)O (H-HK[Lys(Thioacetyl)]LM-OH) | –
6.43 | 4.51 | – | CC(=O)N1CCC[C@H]1C(=O)N[C@@H](CCCCNC(C)=S)C(=O)N[C@@H](C)C(=O)O | –
